# Results as given in ChEMBL document CHEMBL1127420, “Syntheses of racemic and nearly optically pure ether lipids and evaluation of in vitro antineoplastic activities” (J Med Chem, 1994).
# Legend:
# [1] = tested on: B-lymphoblastic leukemic cell line; test: Cytotoxicity was assessed by measurement of cytosolic lactic dehydrogenase (LDH) leakage after 24 hr incubation with human B-lymphoblastic leukemic ([…]) cell line; type: functional; details: for IC50: Homo sapiens, B-lymphoblastic leukemic cell line, 24 h, read-out: ID50 (the source's name)
# Method in brief: (§1)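 Log-phase cells were washed and resuspended in phenol red-free RPMI 1640, then mixed 1:1 with lipid in serum medium. Final conditions were 5 × 10^5 cells/mL, 0–50 µg/mL ether lipid and 0.5% ethanol, in triplicate at 37 °C in 5% CO2 for 24 h. Supernatant LDH was measured with lactate/INT/PMS/NAD in Tris pH 8.2, read at 490 nm after 3 min. % cytotoxicity = (E−S)/(M−S), with M from freeze-thaw. ID50 came from nonlinear regression, mean ± SD.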
# CCRF-CEM = test: Cytotoxicity was assessed by measurement of cytosolic lactic dehydrogenase (LDH) leakage after 24 hr incubation with human T-lymphoblastic leukemic (CEM) cell line; type: functional; details: for IC50: Homo sapiens, CCRF-CEM, 24 h, read-out: ID50 (the source's name); method in brief: as §1
# [2] = Cytotoxicity was assessed by measurement of cytosolic lactic dehydrogenase (LDH) leakage after 24 hr incubation with freshly isolated human peripheral lymphocytes; details: read-out: ID50
# Method in brief: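 Peripheral lymphocytes were pooled from two unmedicated human donors and isolated by the Boyum method, giving >85% lymphocytes; viability was checked by trypan blue. Cytotoxicity was measured as 24 h LDH leakage into the medium and expressed as % of maximal freeze-thaw release after subtracting spontaneous release. ID50 came from a nonlinear regression fit of cytotoxicity versus dose.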
# HuT78 = test: Cytotoxicity was assessed by measurement of cytosolic lactic dehydrogenase (LDH) leakage after 24 hr incubation with human cutaneous T-lymphoma (Hut 78) cell line; type: functional; details: for IC50: Homo sapiens, HuT78, 24 h, read-out: ID50 (the source's name); method in brief: as §1
Compound,IC50 [1],IC50 (CCRF-CEM),CC50 at 24 h [2],IC50 (HuT78),ID50 [1],ID50 (CCRF-CEM),ID50 (HuT78)
CCCCCCCCCCCCCCCCCCOCC(COP(=O)(O)O[C@H](C)C[N+](C)(C)C)OC.[OH-] (stereo partly drawn),10.1 µg/mL,2.7 µg/mL,> 100 µg/mL,9.1 µg/mL,,,
CCCCCCCCCCCCCCCCCCOCC(COP(=O)(O)OCC[N+]1(C)CCOCC1)OC.[OH-] (stereo not drawn),8.4 µg/mL,2.8 µg/mL,52.1 µg/mL,3.4 µg/mL,,,
CCCCCCCCCCCCCCCCCCOCC(COP(=O)(O)OCCN(C)C)OC.O (stereo not drawn),9.6 µg/mL,4.6 µg/mL,24.6 µg/mL,3.5 µg/mL,,,
CCCCCCCCCCCCCCCCCCOCC(COP(=O)(O)OCC[N+]1(C)CCCC1)OC.[OH-] (stereo not drawn),13.2 µg/mL,2.7 µg/mL,22.7 µg/mL,9.3 µg/mL,,,
CCCCCCCCCCCCCCCCCCOCC(COP(=O)(O)OC[C@H](C)[N+](C)(C)C)OC.[OH-] (stereo partly drawn),8.9 µg/mL,2.1 µg/mL,> 100 µg/mL,5.9 µg/mL,,,
CCCCCCCCCCCCCCCCCCOCC(COP(=O)(O)OC[C@@H](C)[N+](C)(C)C)OC.[OH-] (stereo partly drawn),9.9 µg/mL,2 µg/mL,> 100 µg/mL,6.9 µg/mL,,,
CCCCCCCCCCCCCCCCCCOCC(COP(=O)(O)O[C@@H](C)C[N+](C)(C)C)OC.[OH-] (stereo partly drawn),9.8 µg/mL,2.3 µg/mL,> 100 µg/mL,9.3 µg/mL,,,
CCCCCCCCCCCCCCCCCCOCC(COP(=O)(O)OCC[N+](C)(C)C)OC.[OH-] (stereo in doubt; 1),,,,,15.3 µg/mL,1.5 µg/mL,4.5 µg/mL
CCCCCCCCCCCCCCCCCCOCC(COP(=O)(O)OCC[N+](C)(C)C)OC.[OH-] (stereo in doubt; 2),16.3 µg/mL,1.9 µg/mL,> 100 µg/mL,4.1 µg/mL,,,
CCCCCCCCCCCCCCCCCCOCC(COP(=O)(O)OCC[N+](C)(C)C)OC.[OH-] (stereo in doubt; 3),,,,,20.4 µg/mL,2 µg/mL,6.6 µg/mL
